From PubChem
An excerpt weighted towards active compounds, which were near 3.4% of everything screened.
MC4R ag barr: human MC4R agonism via beta-arrestin | P32245 | U2OS MC4R beta-arrestin complementation, luminescence; percent of melanotan II response, DMSO zero | actives 0.98% (n = 360,000) | activation, % at 8.9 µM;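 active means activation above a per-plate cutoff, the mean activation of sample wells on that plate plus 3 SD, cut at about 8% in these data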
MIN6 prolif: induces beta-cell replication in MIN6 cells; MIN6 cells proliferation, ATPlite luminescence, 48 h; cells starved in 0.2% serum; 100% = growth in 10% serum; proliferation, % at 10 µM; actives 0.29% (n = 330,000);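 active means compounds whose signal lies at least 3.5 SD above the mean of all wells on their plate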
TMEM16A act: activators or potentiators of mouse TMEM16A chloride channel; Q8BHY3; HEK293 TMEM16A/YFP-H148Q/I152L, iodide quench fluorescence; hits give low values; B-score at 10 µM; actives 0.3% (n = 340,000); AID 623877;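 active means fluorescence-ratio B-score plate-corrected deviation score at least 3 library SD below zero, with starting fluorescence score within 5 deviations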;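 further: channel opened by trigger with iodide after compound preincubation; score built on the fluorescence ratio of max minus min over baseline; more negative score means more quench and so TMEM16A activation or potentiation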
TMEM16A inh: mouse TMEM16A channel inhibition, primary screen; actives 1.2% (n = 310,000); Q8BHY3; HEK293 TMEM16A/YFP iodide influx fluorescence, ionomycin; normalized B-score (activity score, 25-100; higher = stronger inhibition) at 10 µM; AID 588511;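 active means ratio plate-corrected score three or more library SD toward inhibition, starting fluorescence score within five deviations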;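 further: score derived from kinetic fluorescence span divided by baseline fluorescence per well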
MC4R antag cAMP: blocks human MC4R cAMP signaling; actives 0.48% (n = 360,000); inhibition, % at 6.5 µM; AID 540295; MC4R-expressing cells, MTII-stimulated cAMP, LANCE TR-FRET;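 active means inhibition above its plate's cutoff, the mean of tested wells on that plate plus 3 SD, cut at about 29% in these data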
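Assay system: U2OS-MC4R stable cell line; Also added: Melanotan II; Technique: Eu-cAMP/anti-cAMP TR-FRET, emission 671 nm; Times: 30-min compound, 1-h challenge, 1-h detection, room temperature.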
HTR2A ag: agonists of mouse serotonin 5-HT2A receptor (HTR2A); P35363; CHO-K1 mHTR2A beta-arrestin complementation, luminescence; percent of 30 µM serotonin response; activation, % at 7.6 µM; actives 0.66% (n = 360,000); AID 624169;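 active means activation above a run cutoff, the mean activation of all tested compounds plus 3 SD, cut at about 14% in these data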
Each line names hits and unclear results; the compound was inactive in the other large screens.

COc1ccc(C(=O)N2CCc3cc(OC)c(OC)cc3C2)cc1OC	none
COc1ccc(Cc2c(-c3cccc(Cl)c3)nc3ccc(Cl)cn23)c(C)c1	none (no result: MC4R ag barr, MIN6 prolif, TMEM16A act, TMEM16A inh, MC4R antag cAMP)
Fc1ccccc1N1CCN(CCCNc2ccc3nncn3n2)CC1	HTR2A ag 25.8
O=S(=O)(Nc1cc(S(=O)(=O)N2CCOCC2)ccc1O)c1ccc2c(c1)OCCCO2	TMEM16A act -22.4 (no result: TMEM16A inh)
O=C(NCc1cccnc1)c1cn(CCc2ccccc2)nn1	TMEM16A inh 25
COC(=O)Nc1nnc(COc2cccc(C)c2)s1	none
COc1ccc(NC(=O)c2ccccc2O)c(OC)c1	none
c1ccc(CCNc2cnccn2)cc1	TMEM16A act -4.68
Nc1c(SCCC(=O)O)ccc2c1C(=O)c1ccccc1C2=O	TMEM16A act -5.3
COc1nc(-c2ccccc2)nnc1-c1ccccc1	none (no result: MIN6 prolif, TMEM16A inh)
COc1ccc(C(=O)N/N=C(\C)CC(=O)Nc2ccccn2)cc1OC	none
CCC1CCCCN1S(=O)(=O)c1ccc(C(=O)Nc2nnc(-c3cccs3)o2)cc1 (stereo unspecified)	TMEM16A inh 25
COCCCNCCCOc1ccc(Cl)cc1C(C)(C)C	MC4R ag barr 10
CC(=O)NCCNC(=O)c1ccc(NC2=NC3CS(=O)(=O)CC3S2)cc1 (stereo unspecified)	TMEM16A act -12.1
CCN1C(=O)c2cccc3c(S(=O)(=O)Nc4nc(C)cs4)ccc1c23	TMEM16A act -5.12
CC1(Cc2ccc(OC(F)(F)F)cc2)C(=O)Nc2c(Cl)ccc(Cl)c21 (stereo unspecified)	none (no result: MIN6 prolif, TMEM16A act, TMEM16A inh)
Cc1cc(C)nc(SCC(=O)Nc2ncc(Cc3cccc(Cl)c3Cl)s2)n1	MC4R ag barr 8.8
COc1ccc(Cc2nc(-c3ccc(-n4cccc4)cc3)no2)cc1	none
CC(Oc1ccc(Cl)cc1Cl)C(=O)NNC(=O)c1ccncc1 (stereo unspecified)	none
C/C(CC(=O)Nc1ccccn1)=N\NC(=O)c1cccc(C)c1	MC4R antag cAMP 34
O=C(NC1CCSc2ccccc21)c1ccccc1Br (stereo unspecified)	none
CCCCNS(=O)(=O)c1cccc(NC(=O)[C@@H]2O[C@H](CO)[C@@H](O)[C@H]2O)c1	none (no result: MIN6 prolif, TMEM16A act, TMEM16A inh)
CCOC(=O)c1sc2nc(CSc3ccccc3)nc(N3CCC(C(N)=O)CC3)c2c1C	TMEM16A act -5.75
CC1CCc2c(sc3ncnc(SC(C)C(=O)NCC4CCCO4)c23)C1 (stereo unspecified)	none
Cc1cc(N(C(=O)c2ccco2)C(C(=O)NC2CCCCC2)c2ccccc2)ccc1-n1cnnn1 (stereo unspecified)	none
Cn1c(NCc2ccccc2O)nc2ccccc21	none
COc1ccc(N2CCN(C(=O)CN(c3cccc(OC)c3)S(=O)(=O)c3ccccc3)CC2)cc1	none
CC(C)Oc1cccc(C(=O)C2CCCN(S(C)(=O)=O)C2)c1 (stereo unspecified)	MC4R antag cAMP 29
CN(C)CCCNS(=O)(=O)c1ccc(NC2CCCCCC2)c([N+](=O)[O-])c1	none
CCOC(=O)N1CCC(NC(=O)C2CCCN(Cc3nc(-c4ccc(CC)cc4)oc3C)C2)CC1 (stereo unspecified)	TMEM16A inh 25
Cn1nc(C(=O)NNC(=O)c2ccccc2F)c2ccccc2c1=O	none (no result: TMEM16A inh)
CN(C)N1C(N)=C(C#N)C(c2ccccc2F)C2=C1CC(C)(C)CC2=O (stereo unspecified)	none
Cc1ccc(S(=O)(=O)N2CCN(CC(=O)Nc3ccc(N4CCOCC4)cc3)CC2)cc1C	none
CN(CC(=O)Nc1nc2ccccc2s1)S(=O)(=O)c1ccc(Br)cc1	TMEM16A inh 25
CC1=C(C(=O)N2CCOCC2)CC(CC(=O)NCCCN(C)C)C(=O)N1CCCN1CCCC1=O (stereo unspecified)	none (no result: MC4R ag barr, MIN6 prolif, TMEM16A act, TMEM16A inh, MC4R antag cAMP)
COC(=O)C1=C(C)N(Cc2ccccc2)C(=NCCc2c[nH]c3ccccc23)N[C@H]1c1cccc(F)c1	MC4R ag barr 8.2 (no result: TMEM16A inh)
CC(C)(C)c1ccc(S(=O)(=O)NC(=O)C2(C)CCN2C(=O)C2(c3ccc(Cl)cc3)CC2)cc1 (stereo unspecified)	none (no result: MIN6 prolif, TMEM16A act, TMEM16A inh)
C=CC[C@H](CC(=O)NCCO)C(=O)NC[C@@H](OC(=O)[C@@H](CC=C)CC(=O)OC(C)(C)C)c1ccccc1	TMEM16A act -18 (no result: TMEM16A inh)
Cc1ccc(S(=O)(=O)N2[C@@H](c3ccc(F)cc3)C(C(=O)O)=CC[C@H]2c2ccc(C(C)C)cc2)cc1	TMEM16A inh 100
CCSc1nsc(NC(=O)Nc2ccccc2F)n1	none
Cc1nc(Nc2ccc(S(N)(=O)=O)cc2)sc1C(=O)Nc1ccccc1	TMEM16A act -8.88
CC(C(=O)Nc1ccc(S(=O)(=O)N2CCOCC2)cc1)N(c1ccccc1)S(C)(=O)=O (stereo unspecified)	TMEM16A act -10
O=C(NC(=S)Nc1cccc(NC(=S)NC(=O)c2ccccc2)c1)c1ccccc1	none (no result: MIN6 prolif, TMEM16A inh)
CSc1cccc(NC(=O)/C=C/c2cccc(Cl)c2)c1	TMEM16A inh 100
C=CCN(C(=O)C1=NN(C2CCS(=O)(=O)C2)C(=O)CC1)c1nc(-c2ccc([N+](=O)[O-])cc2)cs1 (stereo unspecified)	TMEM16A act -4.7
CCOc1cc(/C=N/NC(=O)c2cc(C)[nH]n2)ccc1OC(=O)c1ccc([N+](=O)[O-])cc1	TMEM16A inh 100 (no result: MC4R ag barr, TMEM16A act, MC4R antag cAMP, HTR2A ag)
CC(CNC(=O)c1ccccc1Cl)NC(=O)c1ccccc1Cl (stereo unspecified)	none
COc1ccc(CCNC(=O)COc2ccc(S(=O)(=O)NC3CCCCC3)cc2Cl)cc1	TMEM16A inh 100
Cc1ccc(S(=O)(=O)N2[C@@H](c3ccccc3)C(C(=O)O)=CC[C@H]2c2ccc(Cl)c(Cl)c2)cc1	TMEM16A inh 100
Cc1nn(C(C)C(=O)N2CCCC2)c(=O)c2nn(-c3ccccc3)c(C)c12 (stereo unspecified)	none
CCN(c1ccccc1)S(=O)(=O)c1cc(C(=O)Nc2ccc(Br)cc2)ccc1F	TMEM16A inh 25
Cc1cc(C)cc(OCC(=O)OC/C(O)=C(\C#N)c2nc3ccccc3[nH]2)c1	MC4R ag barr 14
O=C(c1cc(COc2ccc(F)cc2Cl)on1)N1CCC(c2ccncc2)CC1	TMEM16A inh 25
N#Cc1ccc(NC(=O)COC(=O)c2cccc(S(=O)(=O)N3CCCC3)c2)cc1	none (no result: MIN6 prolif, TMEM16A act, TMEM16A inh)
COC(=O)[C@]12CCCCC=C1N(Cc1ccccc1)C(=O)[C@H](CC(=O)N1CCCCC1)C2	none (no result: MC4R ag barr, MIN6 prolif, TMEM16A act, TMEM16A inh, MC4R antag cAMP)
Cc1cc(NC2CCCCC2)nc(NCc2ccccc2)n1	TMEM16A inh 100
CCOc1ccc(Nc2ccc([N+](=O)[O-])c3nonc23)cc1	TMEM16A inh 100
COc1cc(NC(=O)c2cc(-c3ccc4c(c3)OCO4)on2)cc(OC)c1OC	MC4R ag barr 8.8
O=C(COC(=O)Cc1ccc(S(=O)(=O)N2CCOCC2)s1)Nc1ccc([N+](=O)[O-])cc1	none (no result: TMEM16A inh)
